One block for each compound: values may come before it.
Key:
[1] = molecular target: Calcium/calmodulin-dependent protein kinase kinase 1 (Homo sapiens) (UniProt Q8N5S9); assay: Inhibition of human recombinant CaMKK1 at 500 nM related to control ULK1
[2] = molecular target: T1, Mitogen-activated protein kinase kinase kinase kinase 2 (Homo sapiens) (UniProt Q12851); assay: Inhibition of human recombinant GCK at 500 nM related to control ULK1
T1 sequence (whole entry): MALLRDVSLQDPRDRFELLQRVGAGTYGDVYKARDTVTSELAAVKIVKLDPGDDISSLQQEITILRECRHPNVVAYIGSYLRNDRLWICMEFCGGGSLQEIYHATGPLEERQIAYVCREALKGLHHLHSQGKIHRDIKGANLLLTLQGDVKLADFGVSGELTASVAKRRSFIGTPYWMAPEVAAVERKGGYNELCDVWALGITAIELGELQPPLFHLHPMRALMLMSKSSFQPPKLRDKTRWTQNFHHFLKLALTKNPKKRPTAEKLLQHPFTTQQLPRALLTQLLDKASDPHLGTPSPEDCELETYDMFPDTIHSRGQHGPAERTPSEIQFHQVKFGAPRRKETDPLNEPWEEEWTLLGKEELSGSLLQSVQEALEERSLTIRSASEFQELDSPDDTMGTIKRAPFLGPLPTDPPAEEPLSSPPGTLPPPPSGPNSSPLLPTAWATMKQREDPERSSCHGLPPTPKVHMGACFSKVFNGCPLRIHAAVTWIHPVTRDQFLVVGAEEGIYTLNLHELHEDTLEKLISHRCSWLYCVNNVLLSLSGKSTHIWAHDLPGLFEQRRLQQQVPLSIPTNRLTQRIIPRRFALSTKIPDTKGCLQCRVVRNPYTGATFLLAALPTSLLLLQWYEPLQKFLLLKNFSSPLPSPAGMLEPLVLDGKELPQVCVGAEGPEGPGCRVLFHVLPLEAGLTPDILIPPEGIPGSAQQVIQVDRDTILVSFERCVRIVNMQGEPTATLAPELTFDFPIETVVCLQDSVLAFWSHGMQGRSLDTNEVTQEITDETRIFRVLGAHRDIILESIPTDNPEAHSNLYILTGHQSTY

[3] = molecular target: Calcium/calmodulin-dependent protein kinase type II subunit beta (Homo sapiens) (UniProt Q13554); assay: Inhibition of human recombinant CaMK2b at 15 nM related to control ULK1
Chain of Calcium/calmodulin-dependent protein kinase type II subunit beta (Homo sapiens) (Q13554 whole entry): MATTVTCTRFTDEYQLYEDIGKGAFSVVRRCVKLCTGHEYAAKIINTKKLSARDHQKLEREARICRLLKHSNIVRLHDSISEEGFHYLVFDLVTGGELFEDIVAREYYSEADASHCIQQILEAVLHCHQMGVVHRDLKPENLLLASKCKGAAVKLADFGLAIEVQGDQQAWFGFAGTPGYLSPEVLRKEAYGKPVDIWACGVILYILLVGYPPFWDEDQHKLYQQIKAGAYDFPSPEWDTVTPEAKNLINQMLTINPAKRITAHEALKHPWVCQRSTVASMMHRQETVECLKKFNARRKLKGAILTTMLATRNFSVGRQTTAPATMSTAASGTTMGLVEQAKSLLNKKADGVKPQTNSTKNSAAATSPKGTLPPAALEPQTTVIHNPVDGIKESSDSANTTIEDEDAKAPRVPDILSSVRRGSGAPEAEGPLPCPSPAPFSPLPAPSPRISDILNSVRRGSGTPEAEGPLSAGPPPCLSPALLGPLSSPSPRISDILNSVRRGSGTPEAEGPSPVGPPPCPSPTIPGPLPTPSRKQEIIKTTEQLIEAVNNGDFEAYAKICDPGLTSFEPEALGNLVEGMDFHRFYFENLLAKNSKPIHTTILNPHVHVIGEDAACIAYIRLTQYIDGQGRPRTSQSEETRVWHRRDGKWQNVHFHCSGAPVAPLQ

[4] = molecular target: T2, Serine/threonine-protein kinase A-Raf (Homo sapiens) (UniProt P10398); assay: Inhibition of human recombinant ARAF at 40 nM related to control ULK1
T2 sequence (whole entry): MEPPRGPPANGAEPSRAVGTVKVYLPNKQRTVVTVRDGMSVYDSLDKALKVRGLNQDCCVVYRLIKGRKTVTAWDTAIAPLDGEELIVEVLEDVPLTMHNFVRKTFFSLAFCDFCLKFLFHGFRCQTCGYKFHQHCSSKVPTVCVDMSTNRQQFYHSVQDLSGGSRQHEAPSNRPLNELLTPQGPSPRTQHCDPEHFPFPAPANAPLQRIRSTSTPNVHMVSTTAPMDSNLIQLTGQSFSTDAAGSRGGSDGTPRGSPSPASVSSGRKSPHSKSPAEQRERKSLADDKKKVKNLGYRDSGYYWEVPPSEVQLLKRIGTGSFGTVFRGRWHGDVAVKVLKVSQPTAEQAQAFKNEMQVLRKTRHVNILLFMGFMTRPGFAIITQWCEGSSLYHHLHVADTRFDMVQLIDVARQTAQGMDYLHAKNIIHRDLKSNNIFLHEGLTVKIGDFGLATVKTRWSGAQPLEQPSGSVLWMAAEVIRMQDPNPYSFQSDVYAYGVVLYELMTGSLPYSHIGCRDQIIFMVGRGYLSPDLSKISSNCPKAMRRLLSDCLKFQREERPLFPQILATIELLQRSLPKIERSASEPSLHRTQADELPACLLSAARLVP
Method in brief: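 Radiometric activity assays in a panel of 327 human recombinant kinases, each run in duplicate at one inhibitor concentration. Activity remaining is expressed as percent of vehicle control, and percent inhibition is calculated as 100% minus percent activity remaining.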

[5] = molecular target: Protein kinase C iota type (Homo sapiens) (UniProt P41743); assay: Inhibition of human recombinant PKCi at 40 nM in presence of ATP by radiometric assay relative to control
Chain of Protein kinase C iota type (Homo sapiens) (P41743 whole entry, looked up, the tested form may be a part): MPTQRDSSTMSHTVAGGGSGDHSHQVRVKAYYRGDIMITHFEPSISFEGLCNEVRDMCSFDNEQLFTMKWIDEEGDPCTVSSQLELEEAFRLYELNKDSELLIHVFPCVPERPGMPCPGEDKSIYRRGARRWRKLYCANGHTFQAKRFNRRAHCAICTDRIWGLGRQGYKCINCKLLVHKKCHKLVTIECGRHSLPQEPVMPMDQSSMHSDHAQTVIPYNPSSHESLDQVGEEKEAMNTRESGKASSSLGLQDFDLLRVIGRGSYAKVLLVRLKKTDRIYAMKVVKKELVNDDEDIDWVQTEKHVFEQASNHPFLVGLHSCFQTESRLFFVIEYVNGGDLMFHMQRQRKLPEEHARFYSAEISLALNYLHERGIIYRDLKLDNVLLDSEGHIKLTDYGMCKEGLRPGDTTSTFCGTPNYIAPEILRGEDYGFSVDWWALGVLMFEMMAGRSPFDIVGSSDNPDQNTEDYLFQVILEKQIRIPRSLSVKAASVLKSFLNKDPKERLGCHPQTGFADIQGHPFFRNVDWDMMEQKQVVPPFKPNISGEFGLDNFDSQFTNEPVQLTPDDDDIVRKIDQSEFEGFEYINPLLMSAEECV

[6] = molecular target: T3, Discoidin domain-containing receptor 2 (Homo sapiens) (UniProt Q16832); assay: Inhibition of human recombinant DDR2 at 40 nM related to control ULK1
T3 sequence (whole entry): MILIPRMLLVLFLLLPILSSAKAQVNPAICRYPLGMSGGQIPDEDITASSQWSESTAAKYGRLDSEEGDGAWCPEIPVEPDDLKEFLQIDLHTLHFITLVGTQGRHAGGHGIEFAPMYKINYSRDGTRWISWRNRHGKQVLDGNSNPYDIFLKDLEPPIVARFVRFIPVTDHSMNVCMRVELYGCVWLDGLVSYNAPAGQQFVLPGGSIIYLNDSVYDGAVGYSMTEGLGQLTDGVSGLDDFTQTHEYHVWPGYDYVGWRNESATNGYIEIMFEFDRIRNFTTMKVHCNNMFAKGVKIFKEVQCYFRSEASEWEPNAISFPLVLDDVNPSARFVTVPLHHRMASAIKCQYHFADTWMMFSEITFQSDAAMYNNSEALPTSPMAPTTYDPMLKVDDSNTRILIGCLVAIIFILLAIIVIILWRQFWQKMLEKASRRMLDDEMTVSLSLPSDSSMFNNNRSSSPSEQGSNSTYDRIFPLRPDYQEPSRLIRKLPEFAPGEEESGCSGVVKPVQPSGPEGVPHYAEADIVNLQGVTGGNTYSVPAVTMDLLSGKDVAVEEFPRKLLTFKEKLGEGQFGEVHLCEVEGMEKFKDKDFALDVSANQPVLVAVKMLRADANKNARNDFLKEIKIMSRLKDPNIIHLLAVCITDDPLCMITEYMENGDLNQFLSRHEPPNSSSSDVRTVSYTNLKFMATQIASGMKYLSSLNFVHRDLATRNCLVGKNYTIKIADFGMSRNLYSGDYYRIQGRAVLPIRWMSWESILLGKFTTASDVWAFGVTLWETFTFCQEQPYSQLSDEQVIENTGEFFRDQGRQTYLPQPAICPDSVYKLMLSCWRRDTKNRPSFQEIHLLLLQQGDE

Chain of Calcium/calmodulin-dependent protein kinase kinase 1 (Homo sapiens) (Q8N5S9 whole entry, looked up): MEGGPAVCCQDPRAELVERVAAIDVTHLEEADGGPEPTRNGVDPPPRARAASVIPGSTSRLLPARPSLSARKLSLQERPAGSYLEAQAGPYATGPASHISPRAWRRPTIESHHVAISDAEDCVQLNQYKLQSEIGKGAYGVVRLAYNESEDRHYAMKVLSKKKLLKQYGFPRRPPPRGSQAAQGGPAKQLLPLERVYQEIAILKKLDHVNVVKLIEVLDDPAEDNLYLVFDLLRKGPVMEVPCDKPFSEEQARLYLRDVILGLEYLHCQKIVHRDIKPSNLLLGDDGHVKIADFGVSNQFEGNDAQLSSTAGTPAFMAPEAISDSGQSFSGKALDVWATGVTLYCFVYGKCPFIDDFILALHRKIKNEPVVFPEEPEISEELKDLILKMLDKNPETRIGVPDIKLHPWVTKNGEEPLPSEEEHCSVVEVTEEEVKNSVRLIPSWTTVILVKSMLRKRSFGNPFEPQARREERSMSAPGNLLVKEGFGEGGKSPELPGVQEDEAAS

fold change (FC) [1]: 0.11
fold change (FC) [2]: 0.45
Compound: CNC(=O)c1ccccc1Oc1nc(Nc2cc(OC)c(OC)c(OC)c2)ncc1Br

fold change (FC) [3]: 0.11
Compound: CC(C)[C@H](NC(=O)c1cc(-c2cnn3cc(-c4ccc(OCCN5CCCCC5)cc4)cnc23)cs1)C(F)(F)F

fold change (FC) [4]: 0
inhibition [5]: 0%
fold change (FC) [6]: 0
Compound: O=C(N[C@@H](C1CC1)C(F)(F)F)c1cc(-c2cnn3cc(-c4ccc(F)cc4)cnc23)cs1
